Activity calls are given as the source filed them.
What was measured:
[1] = target: Cannabinoid receptor 1 (Homo sapiens) (UniProt P21554); test: Positive allosteric modulation of human CB1R expressed in CHO cell membranes assessed as increase in [3H]CP55940 binding at 100 nM after 60 mins by liquid scintillation spectrometric method
Outline: (§1)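 Membranes (50 µg protein) from CHO cells stably expressing human CB1R or CB2R, incubated with 0.7 nM [3H]CP55940 in 50 mM Tris binding buffer with 0.1% BSA, pH 7.4, at 37 °C for 60 min. Vehicle 0.1% DMSO. Ended with ice-cold buffer and vacuum filtration through GF/B filters, then liquid scintillation counting. Specific binding is total minus binding with 1 µM unlabelled CP55940. Six independent experiments, each in duplicate.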

[2] = target: Cannabinoid receptor 2 (Homo sapiens) (UniProt P34972); test: Positive allosteric modulation of human CB2R expressed in CHO cell membranes assessed as increase in [3H]CP55940 binding after 60 mins by liquid scintillation spectrometric method; outline: as §1
[3] = target: Cannabinoid receptor 1 (Homo sapiens) (UniProt P21554); test: Displacement of [3H]CP55940 from human CB1R expressed in CHO cell membranes at 100 nM after 60 mins by liquid scintillation spectrometric method; outline: as §1
[4] = target: Cannabinoid receptor 1 (Homo sapiens) (UniProt P21554); test: Positive allosteric modulation of human CB1R expressed in CHO cell membranes assessed as increase in [3H]CP55940 binding up to 1 uM after 60 mins by liquid scintillation spectrometric method relative to control
[5] = target: T1, Monoglyceride lipase (Homo sapiens) (UniProt Q99685); test: Inhibition of recombinant human MAGL at <10 uM using 4-NPA as substrate after 30 mins by colorimetric method
T1 sequence (whole entry): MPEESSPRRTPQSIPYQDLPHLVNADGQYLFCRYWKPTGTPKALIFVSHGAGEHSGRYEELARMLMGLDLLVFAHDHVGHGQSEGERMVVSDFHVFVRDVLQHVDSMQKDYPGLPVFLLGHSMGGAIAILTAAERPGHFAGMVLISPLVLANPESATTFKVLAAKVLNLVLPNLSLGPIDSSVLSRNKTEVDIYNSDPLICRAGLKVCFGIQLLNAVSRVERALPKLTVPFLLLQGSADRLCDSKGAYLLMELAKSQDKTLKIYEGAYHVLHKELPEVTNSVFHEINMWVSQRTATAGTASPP
Outline: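 Human recombinant MAGL, 11 ng/well, with 100 µM (final) 4-nitrophenylacetate in 10 mM Tris pH 7.2, 1 mM EDTA, 0.1 mg/ml BSA, at room temperature for 30 min. 4-Nitrophenol release read at 405 nm. Controls were no-compound and no-enzyme reactions.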

[6] = tested on: Mus musculus; test: Antinociceptive activity in CD-1 albino mouse model of oxaliplatin-induced neuropathic pain assessed as licking latency time at 20 mg/kg, po treated on day 15 post oxaliplatin treatment and measured at 60 mins post dose by cold plate test (reference value: 9.7 +/- 0.9 secs); type: functional
Outline: (§2)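 Male CD-1 mice (22–25 g) received oxaliplatin 2.4 mg kg-1 i.p. in 5% glucose on days 1-2, 5-9 and 12-14; controls got vehicle. On day 15, a single oral dose in 1% carboxymethylcellulose was given. Cold plate held at 4 °C; latency to first hind-paw licking recorded, 60 s cut-off, at 15, 30, 45, 60 and 75 min. n=16 mice over 2 sets; one-way ANOVA with Bonferroni.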

[7] = target: Cannabinoid receptor 2 (Homo sapiens) (UniProt P34972); test: Positive allosteric modulation of human CB2R expressed in CHO cell membranes assessed as decrease in [3H]CP55940 dissociation at 100 nM up to 2 hrs by liquid scintillation spectrometric method
Outline: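 Human CB2R CHO membranes (50 µg protein) were used for [3H]CP55940 dissociation in Tris buffer with 0.1% BSA, pH 7.4, with or without 100 nM test compound. Dissociation followed 0.5–120 min at 25 °C; filtration and scintillation counting. Nonspecific binding taken with 1 µM unlabelled ligand. Four experiments in duplicate.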

[8] = tested on: Mus musculus; test: Antinociceptive activity in CD-1 albino mouse model of oxaliplatin-induced neuropathic pain assessed as increase in licking latency at 1 to 10 mg/kg, po treated 15 mins after MAGL inhibitor trans-(1-(1-(1H-1,2,4-Triazole-1-carbonyl)piperidin-4-yl)-4-benzo[d][1,3]dioxol-5-yl)-3-(4-fluorophenyl)azetidin-2-one treatment on day 15 post oxaliplatin treatment and measured up to 75 mins post dose by cold plate test; type: functional
Outline: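 Oxaliplatin model in male CD-1 mice: 2.4 mg kg-1 i.p. in 5% glucose on days 1-2, 5-9 and 12-14, tested day 15. MAGL inhibitor F 1 mg kg-1 p.o. was combined with oral test dosing, both in 1% carboxymethylcellulose. Cold plate latency at 4 °C, 60 s cut-off, read 15–75 min after dosing. 16 mice over 2 sets; ANOVA/Bonferroni; synergy by Chou-Talalay combination index.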

[9] = target: Cannabinoid receptor 2 (Homo sapiens) (UniProt P34972); test: Positive allosteric modulation of human CB2R expressed in CHO cell membranes assessed as increase in 2-AG-stimulated [35S]GTPgammaS binding at 100 nM after 90 mins by liquid scintillation counting method; type: functional
Outline: (§3)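 Membranes (1 mg/ml) from CHO cells stably expressing human CB1R or CB2R. Incubated with 0.1 nM [35S]GTPγS and 30 µM GDP in 50 mM Tris, 10 mM MgCl2, 100 mM NaCl, 0.2 mM EDTA, 1 mM DTT, pH 7.4, 0.1% DMSO, 30 °C for 90 min. Filtered on GF/B; scintillation counting. Duplicates; six experiments for CB1R, twelve for CB2R with CP55940.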

[10] = tested on: Mus musculus; test: Antinociceptive activity in CD-1 albino mouse model of oxaliplatin-induced neuropathic pain assessed as increase in licking latency at 20 mg/kg, po treated 15 mins after CB2R antagonist SR144528 treatment on day 15 post oxaliplatin treatment and measured up to 75 mins post dose by cold plate test; type: functional, organism-based
Outline: (§4)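 Male CD-1 mice on day 15 after oxaliplatin (2.4 mg kg-1 i.p., days 1-2, 5-9, 12-14) received the selective antagonist i.p., then the oral test dose. Cold plate at 4 °C with 60 s cut-off, licking latency read 15, 30, 45, 60 and 75 min post dose. 16 mice in 2 sets; ANOVA with Bonferroni.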

[11] = target: Cannabinoid receptor 2 (Homo sapiens) (UniProt P34972); test: Positive allosteric modulation of human CB2R expressed in CHO cell membranes assessed as increase in CP55940-stimulated [35S]GTPgammaS binding at 100 nM after 90 mins by liquid scintillation counting method; type: functional; outline: as §3
[12] = target: Cannabinoid receptor 2 (Homo sapiens) (UniProt P34972); test: Inhibition of [35S]GTPgammaS binding to human CB2R expressed in CHO cell membranes at 100 nM after 90 mins by liquid scintillation counting method; type: functional; outline: as §3
[13] = target: Cannabinoid receptor 2 (Homo sapiens) (UniProt P34972); test: Positive allosteric modulation of human CB2R expressed in CHO cell membranes assessed as increase in AEA-stimulated [35S]GTPgammaS binding at 100 nM after 90 mins by liquid scintillation counting method; type: functional; outline: as §3
[14] = tested on: Mus musculus; test: Antinociceptive activity in CD-1 albino mouse model of oxaliplatin-induced neuropathic pain assessed as licking latency time at 20 mg/kg, po treated on day 15 post oxaliplatin treatment and measured up to 15 mins post dose by cold plate test (reference value: 9.7 +/- 0.9 secs); type: functional; outline: as §2
[15] = target: Cannabinoid receptor 2 (Homo sapiens) (UniProt P34972); test: Stimulation of [35S]GTPgammaS binding to human CB2R expressed in CHO cell membranes at 100 nM after 90 mins by liquid scintillation counting method; type: functional; outline: as §3
[16] = tested on: Mus musculus; test: Antinociceptive activity in CD-1 albino mouse model of oxaliplatin-induced neuropathic pain assessed as increase in licking latency at 5 to 10 mg/kg, po treated on day 15 post oxaliplatin treatment and measured at 30 to 60 mins post dose by cold plate test; type: functional, organism-based; outline: as §2
[17] = tested on: Mus musculus; test: Antinociceptive activity in CD-1 albino mouse model of oxaliplatin-induced neuropathic pain assessed as increase in licking latency at 20 mg/kg, po treated 15 mins after CB1R antagonist SR141716A treatment on day 15 post oxaliplatin treatment and measured up to 75 mins post dose by cold plate test; type: functional, organism-based; outline: as §4
[18] = target: Cannabinoid receptor 1 (Homo sapiens) (UniProt P21554); test: Positive allosteric modulation of human CB1R expressed in CHO cell membranes assessed as increase in [3H]CP55940 binding at 10 uM after 60 mins by liquid scintillation spectrometric method
[19] = target: Cannabinoid receptor 1 (Homo sapiens) (UniProt P21554); test: Allosteric modulation of human CB1R expressed in CHO cell membranes assessed as effect on CP55940-stimulated [35S]GTPgammaS binding at 100 nM after 90 mins by liquid scintillation counting method; type: functional; outline: as §3

Cannabinoid receptor 2 (Homo sapiens), sequence (P34972 whole entry): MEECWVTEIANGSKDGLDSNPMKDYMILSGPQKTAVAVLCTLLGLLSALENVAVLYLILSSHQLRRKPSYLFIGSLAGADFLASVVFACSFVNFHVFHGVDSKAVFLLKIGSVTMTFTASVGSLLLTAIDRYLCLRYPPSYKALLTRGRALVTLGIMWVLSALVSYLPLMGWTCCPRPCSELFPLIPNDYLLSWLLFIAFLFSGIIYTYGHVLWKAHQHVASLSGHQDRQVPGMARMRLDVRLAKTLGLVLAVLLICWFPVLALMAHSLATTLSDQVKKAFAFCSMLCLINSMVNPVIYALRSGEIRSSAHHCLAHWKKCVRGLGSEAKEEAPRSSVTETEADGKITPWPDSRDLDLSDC
Cannabinoid receptor 1 (Homo sapiens), sequence (P21554 whole entry): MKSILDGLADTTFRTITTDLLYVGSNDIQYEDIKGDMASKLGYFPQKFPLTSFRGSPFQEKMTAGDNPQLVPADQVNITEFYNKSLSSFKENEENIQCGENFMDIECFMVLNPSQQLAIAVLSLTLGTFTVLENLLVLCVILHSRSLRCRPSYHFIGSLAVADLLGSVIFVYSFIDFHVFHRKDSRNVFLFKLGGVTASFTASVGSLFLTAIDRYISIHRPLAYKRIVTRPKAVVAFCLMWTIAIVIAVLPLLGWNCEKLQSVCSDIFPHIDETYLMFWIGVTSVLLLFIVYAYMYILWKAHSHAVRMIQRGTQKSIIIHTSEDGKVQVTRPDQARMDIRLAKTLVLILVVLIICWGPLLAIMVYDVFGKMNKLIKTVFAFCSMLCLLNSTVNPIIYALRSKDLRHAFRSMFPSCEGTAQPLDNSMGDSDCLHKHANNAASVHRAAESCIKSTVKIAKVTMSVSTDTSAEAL

Row | SMILES | Activity [1] | Activity [2] | inhibition [3] | further results
1 | Cc1c(-c2ccccc2)cc(NC(=O)C2CCCCCC2)c(=O)n1Cc1ccc(F)cc1 | Active | inactive |  | 
2 | Cc1c(Cl)cc(NC(=O)C2CCCCCC2)c(=O)n1Cc1ccc(F)cc1 |  | inactive | Active | 
3 | O=C(Nc1c(O)c(Br)cn(Cc2ccc(F)cc2)c1=O)C1CCCCCC1 | Active | Active |  | 
4 | Cc1c(F)cc(NC(=O)C2CCCCCC2)c(=O)n1Cc1ccc(F)cc1 | Active | inactive |  | 
5 | Cc1ccn(Cc2ccc(F)cc2)c(=O)c1NC(=O)C1CCCCCC1 |  | inactive | Active | 
6 | Cc1c(Br)cn(Cc2ccc(F)cc2)c(=O)c1NC(=O)C1CCCCCC1 | Active | Active |  | Activity [4]: 40%; inhibition [5]: inactive; Time [6]: 0.75 min; Activity [7]: Active; CI [8]: 0.2012; Activity [9]: Active; Activity [10]: inactive; Activity [11]: Active; inhibition [12]: inactive; Activity [13]: inactive; Time [14]: 0.5 min; Activity [15]: inactive; Activity [16]: Active; Activity [17]: Active; Activity [18]: inactive; Activity [19]: inactive

Second part, led by results:

Row | Activity [1] | Activity [2] | inhibition [3] | SMILES | further results
7 | Active | inactive |  | COc1ccc(-c2cc(NC(=O)C3CCCCCC3)c(=O)n(Cc3ccc(F)cc3)c2C)cc1 | 
8 |  | inactive | Active | Cc1c(Br)c[nH]c(=O)c1NC(=O)C1CCCCCC1 | 
9 | Active | inactive |  | Cc1c(Cl)cn(Cc2ccc(F)cc2)c(=O)c1NC(=O)C1CCCCCC1 | 
10 | Active | inactive |  | COc1ccc(-c2cn(Cc3ccc(F)cc3)c(=O)c(NC(=O)C3CCCCCC3)c2C)cc1 | 
11 | Active | inactive |  | Cc1c(Br)cc(NC(=O)C2CCCCCC2)c(=O)n1Cc1ccc(F)cc1 | 
12 |  | inactive | Active | Cc1ccc(NC(=O)C2CCCCCC2)c(=O)n1Cc1ccc(F)cc1 | 
13 | Active | inactive |  | Cc1c(-c2ccccc2)cn(Cc2ccc(F)cc2)c(=O)c1NC(=O)C1CCCCCC1 | 
